What all share (assay type): functional
Assay [1] is filed under the species Rattus norvegicus. The assay can be described thus: Percentage cytochrome P-450 loss from phenobarbital pretreated rats was measured in the presence of oxygen and NADPH after 10 min. In short, it runs like this:
(§1)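 Liver microsomes from phenobarbital-pretreated male Sprague-Dawley rats (1 mg/mL protein) were incubated at 37 °C with 1 mM ethchlorvynol, 1 mM NADPH, 1.5 mM EDTA and 150 mM KCl in […], pH 7.4, under air. The reaction was started with NADPH. Cytochrome P-450 loss was measured spectroscopically. Values are the mean ± SD of three determinations.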

The species entered for assay [2] is Rattus norvegicus. The assay can be described thus: Percentage cytochrome P-450 loss from phenobarbital pretreated rats was measured in the presence of oxygen and NADPH after 20 min. In short, it runs like this: as §1
The species entered for assay [3] is Rattus norvegicus. The assay can be described thus: Percentage cytochrome P-450 loss from phenobarbital pretreated rats was measured in the presence of oxygen and NADPH after 30 min. In short, it runs like this:
as §1

For assay [4], the species on record is Rattus norvegicus. The assay can be described thus: Percentage cytochrome P-450 loss from phenobarbital pretreated rats was measured in the presence of the Ethchlorvynol after 10 min; Not detectable.
The species named for assay [5] is Rattus norvegicus. The assay can be described thus: Percentage cytochrome P-450 loss from phenobarbital pretreated rats was measured in the presence of the Ethchlorvynol after 20 min; Not detectable.
The species entered for assay [6] is Rattus norvegicus. The assay can be described thus: Percentage cytochrome P-450 loss from phenobarbital pretreated rats was measured in the presence of the Ethchlorvynol after 30 min; Not detectable.
The species named for assay [7] is Rattus norvegicus. The assay can be described thus: Percentage cytochrome P-450 loss from phenobarbital pretreated rats was measured in the presence of the NADPH after 10 min; Not detectable.
Assay [8] is filed under the species Rattus norvegicus. The assay can be described thus: Percentage cytochrome P-450 loss from phenobarbital pretreated rats was measured in the presence of the NADPH after 20 min; Not detectable.
The species named for assay [9] is Rattus norvegicus. The assay can be described thus: Percentage cytochrome P-450 loss from phenobarbital pretreated rats was measured in the presence of the NADPH after 30 min; Not detectable.
The species named for assay [10] is Rattus norvegicus. The assay can be described thus: Percentage cytochrome P-450 loss from phenobarbital pretreated rats was measured in the presence of the oxygen after 20 min.
For assay [11], the species on record is Rattus norvegicus. The assay can be described thus: Heme loss from phenobarbital pretreated rats was measured in the presence of oxygen and NADPH after 20 min. In short, it runs like this: (§2)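 This was a separate 20-min experiment using the standard microsomal mix at 37 °C: phenobarbital-induced rat microsomes at 1 mg/mL, 1 mM ethchlorvynol, 1 mM NADPH, EDTA and KCl in phosphate buffer pH 7.4. P-450 loss was measured spectroscopically and heme loss by the pyridine hemochromogen assay, both expressed in nmol. Values are the mean ± SD of three determinations.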

For assay [12], the species on record is Rattus norvegicus. The assay can be described thus: Cytochrome P-450 loss from phenobarbital pretreated rats was measured in the presence of oxygen and NADPH after 20 min. In short, it runs like this:
as §2

With `C#CC(O)(/C=C/Cl)CC` (configuration not stated) [ETHCHLORVYNOL], the Cytochrome loss in the assay listed under Rattus norvegicus [1] is 30%; in the assay filed under Rattus norvegicus [2] it was 35%; in the assay filed under Rattus norvegicus [3], 38%; in the assay filed under Rattus norvegicus [4] it was “Not detectable”; in the assay filed under Rattus norvegicus [5] it was “Not detectable”; in the assay filed under Rattus norvegicus [6], “Not detectable”. Also, the Cytochrome loss entry was “Not detectable” in the assay filed under Rattus norvegicus [7], “Not detectable” in the assay filed under Rattus norvegicus [8], “Not detectable” in the assay listed under Rattus norvegicus [9] and 4% in the assay listed under Rattus norvegicus [10]. Moreover, the Heme loss in the assay filed under Rattus norvegicus [11] amounted to 0.32 nM. In addition, in the assay listed under Rattus norvegicus [12], the P-450 loss stood at 0.52 nM.

(Values after ChEMBL document CHEMBL1121948, “Alkylation of the prosthetic heme in cytochrome P-450 during oxidative metabolism of the sedative-hypnotic ethchlorvynol” (1982).)
